Laboratory results published in ChEMBL document CHEMBL2429814 (J Med Chem, 2013).
pEC50: −log10 of the molar value. Each block holds one molecule with its values, some of them ahead of it.

Key:
[1] = biological target: T1, Metabotropic glutamate receptor 5 (Rattus norvegicus, UniProt P31424); assay: Positive allosteric modulation of rat mGluR5 stably expressed in HEK293 cells assessed as increase in intracellular calcium level by Fluo-4AM dye-based fluorescence assay; format: functional, cell-based; conditions: read-out: EC50
Outline: (§1)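 HEK293 cells stably expressing rat mGlu5 (low receptor density line), 15,000 cells/well, grown overnight at 37°C/5% CO2. Loaded with Fluo-4AM for 50 min at 37°C in HBSS with 20 mM HEPES, 2.5 mM probenecid, pH 7.4. Triple add: compound, then EC20 glutamate 140 s later, then EC80 glutamate 60 s later. Calcium fluorescence read over time. Values are means of ≥3 independent experiments run in duplicate or triplicate.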

[2] = biological target: Metabotropic glutamate receptor 5 (Rattus norvegicus) (UniProt P31424); assay: Positive allosteric modulation of rat mGluR5 stably expressed in HEK293 cells assessed as increase in intracellular calcium level by Fluo-4AM dye-based fluorescence assay relative to glutamate; format: functional, cell-based
[3] = biological target: T1, Metabotropic glutamate receptor 5; assay: Agonist activity at rat mGluR5 stably expressed in HEK293 cells assessed as increase in intracellular calcium level by Fluo-4AM dye-based fluorescence assay relative to glutamate; format: cell-based; conditions: read-out: Efficacy
Outline: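 HEK293 cells stably expressing rat mGlu5 (low receptor density), 15,000 cells/well, grown overnight, then loaded with Fluo-4AM for 50 min at 37°C in HBSS/20 mM HEPES/2.5 mM probenecid, pH 7.4. Triple-add protocol: compound, then glutamate EC20 140 s later, then EC80 60 s later. Fluorescence read over time. At least three independent runs in duplicate or triplicate; response given as % of glutamate maximum.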

[4] = biological target: T1, Metabotropic glutamate receptor 5; assay: Agonist activity at rat mGluR5 stably expressed in HEK293 cells assessed as increase in intracellular calcium level by Fluo-4AM dye-based fluorescence assay; format: cell-based; conditions: for pEC50: read-out: EC50; outline: as §1
[5] = biological target: Metabotropic glutamate receptor 5 (Rattus norvegicus) (UniProt P31424); assay: Potentiation of rat mGluR5 receptor stably expressed in HEK293 cells assessed as fold shift in glutamate concentration response curve at 10 uM relative to control; format: cell-based
Outline: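 HEK293 cells stably expressing rat mGlu5 were loaded with Fluo-4AM. Compound at 10 µM, or vehicle, was added, and a glutamate concentration-response curve followed 140 s later. The fold leftward shift of the glutamate curve was read from calcium fluorescence. Values are means of three independent experiments in triplicate.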

[6] = biological target: Metabotropic glutamate receptor 5 (Homo sapiens, UniProt P41594); assay: Positive allosteric modulation of mGluR5 (unknown origin) at 10 uM relative to glutamate
Outline: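 HEK293 cells stably expressing rat mGlu5 (low receptor expression line) were plated overnight at 37°C/5% CO2 and loaded with Fluo-4AM for 50 min at 37°C in HBSS with 20 mM HEPES and 2.5 mM probenecid, pH 7.4. PAM (10 µM) or vehicle was added, then a glutamate concentration-response curve 140 s later. Read-out was calcium fluorescence, reported as glutamate fold-shift, three independent runs in triplicate.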

[7] = biological target: T1, Metabotropic glutamate receptor 5; assay: Positive allosteric modulation of rat mGluR5

Metabotropic glutamate receptor 5 (Rattus norvegicus), sequence (P31424 21-1203 limits assumed): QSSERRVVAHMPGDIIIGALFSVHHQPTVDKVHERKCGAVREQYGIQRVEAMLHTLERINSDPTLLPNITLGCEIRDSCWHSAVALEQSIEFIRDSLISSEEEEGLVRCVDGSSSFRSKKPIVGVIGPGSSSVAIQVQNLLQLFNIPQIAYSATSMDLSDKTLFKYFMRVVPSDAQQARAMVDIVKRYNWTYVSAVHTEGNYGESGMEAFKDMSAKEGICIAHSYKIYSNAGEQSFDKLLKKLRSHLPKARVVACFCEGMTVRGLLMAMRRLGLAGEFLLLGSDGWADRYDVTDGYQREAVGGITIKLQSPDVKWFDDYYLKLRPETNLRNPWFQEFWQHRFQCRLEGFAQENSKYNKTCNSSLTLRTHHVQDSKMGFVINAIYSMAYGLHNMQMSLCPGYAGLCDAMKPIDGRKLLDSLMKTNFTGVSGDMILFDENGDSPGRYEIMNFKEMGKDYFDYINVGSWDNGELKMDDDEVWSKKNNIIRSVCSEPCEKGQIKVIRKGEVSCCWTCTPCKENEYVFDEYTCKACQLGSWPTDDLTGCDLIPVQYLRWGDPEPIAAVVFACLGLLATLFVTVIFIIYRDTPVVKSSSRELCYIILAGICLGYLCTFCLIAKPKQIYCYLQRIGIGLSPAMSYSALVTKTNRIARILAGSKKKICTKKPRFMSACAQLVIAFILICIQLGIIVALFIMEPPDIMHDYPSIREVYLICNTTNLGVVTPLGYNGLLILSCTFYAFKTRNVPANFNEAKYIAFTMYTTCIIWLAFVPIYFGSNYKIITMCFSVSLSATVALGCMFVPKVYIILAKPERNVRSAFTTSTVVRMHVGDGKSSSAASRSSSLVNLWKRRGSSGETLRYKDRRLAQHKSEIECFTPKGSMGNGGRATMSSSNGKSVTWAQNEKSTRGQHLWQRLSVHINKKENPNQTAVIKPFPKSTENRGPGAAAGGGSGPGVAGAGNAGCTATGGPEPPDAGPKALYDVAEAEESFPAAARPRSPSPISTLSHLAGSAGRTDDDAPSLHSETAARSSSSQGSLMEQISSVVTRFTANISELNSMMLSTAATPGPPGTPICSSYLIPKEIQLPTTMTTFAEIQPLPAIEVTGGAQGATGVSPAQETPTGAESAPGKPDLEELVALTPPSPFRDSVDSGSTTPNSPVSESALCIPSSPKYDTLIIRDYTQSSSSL
T1 sequence (P31424 whole entry): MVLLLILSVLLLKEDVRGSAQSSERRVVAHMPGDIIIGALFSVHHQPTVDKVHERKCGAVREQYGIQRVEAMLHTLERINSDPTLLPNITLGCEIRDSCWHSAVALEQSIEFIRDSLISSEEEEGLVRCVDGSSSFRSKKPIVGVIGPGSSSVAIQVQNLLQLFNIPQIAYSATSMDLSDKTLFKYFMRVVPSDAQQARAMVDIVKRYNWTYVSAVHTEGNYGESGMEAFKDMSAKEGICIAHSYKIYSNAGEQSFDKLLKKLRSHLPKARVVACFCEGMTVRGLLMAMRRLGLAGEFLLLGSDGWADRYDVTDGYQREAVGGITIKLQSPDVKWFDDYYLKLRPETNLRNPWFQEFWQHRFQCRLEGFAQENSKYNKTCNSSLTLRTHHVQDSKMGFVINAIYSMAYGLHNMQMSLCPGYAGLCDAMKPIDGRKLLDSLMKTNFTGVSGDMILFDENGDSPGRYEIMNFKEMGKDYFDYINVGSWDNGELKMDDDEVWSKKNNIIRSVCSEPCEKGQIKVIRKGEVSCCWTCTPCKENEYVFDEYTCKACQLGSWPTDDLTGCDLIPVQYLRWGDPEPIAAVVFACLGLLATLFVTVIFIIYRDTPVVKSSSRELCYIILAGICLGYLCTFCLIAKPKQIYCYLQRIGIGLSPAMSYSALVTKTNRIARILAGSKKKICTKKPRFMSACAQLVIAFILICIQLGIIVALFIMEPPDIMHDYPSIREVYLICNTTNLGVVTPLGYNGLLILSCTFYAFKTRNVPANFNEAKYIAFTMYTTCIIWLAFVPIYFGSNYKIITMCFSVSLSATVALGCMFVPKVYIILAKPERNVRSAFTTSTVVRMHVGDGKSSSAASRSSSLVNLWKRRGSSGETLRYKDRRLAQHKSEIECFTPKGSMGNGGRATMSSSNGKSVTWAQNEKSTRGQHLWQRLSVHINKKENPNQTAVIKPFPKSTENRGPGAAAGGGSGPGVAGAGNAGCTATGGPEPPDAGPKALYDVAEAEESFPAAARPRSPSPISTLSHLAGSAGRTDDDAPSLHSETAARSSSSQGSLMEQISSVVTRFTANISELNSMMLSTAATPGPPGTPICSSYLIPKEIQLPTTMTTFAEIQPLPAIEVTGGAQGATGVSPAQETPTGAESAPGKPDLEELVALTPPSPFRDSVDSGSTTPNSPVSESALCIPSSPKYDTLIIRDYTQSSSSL
Metabotropic glutamate receptor 5 (Homo sapiens, UniProt P41594), sequence (P41594 21-1212 limits assumed): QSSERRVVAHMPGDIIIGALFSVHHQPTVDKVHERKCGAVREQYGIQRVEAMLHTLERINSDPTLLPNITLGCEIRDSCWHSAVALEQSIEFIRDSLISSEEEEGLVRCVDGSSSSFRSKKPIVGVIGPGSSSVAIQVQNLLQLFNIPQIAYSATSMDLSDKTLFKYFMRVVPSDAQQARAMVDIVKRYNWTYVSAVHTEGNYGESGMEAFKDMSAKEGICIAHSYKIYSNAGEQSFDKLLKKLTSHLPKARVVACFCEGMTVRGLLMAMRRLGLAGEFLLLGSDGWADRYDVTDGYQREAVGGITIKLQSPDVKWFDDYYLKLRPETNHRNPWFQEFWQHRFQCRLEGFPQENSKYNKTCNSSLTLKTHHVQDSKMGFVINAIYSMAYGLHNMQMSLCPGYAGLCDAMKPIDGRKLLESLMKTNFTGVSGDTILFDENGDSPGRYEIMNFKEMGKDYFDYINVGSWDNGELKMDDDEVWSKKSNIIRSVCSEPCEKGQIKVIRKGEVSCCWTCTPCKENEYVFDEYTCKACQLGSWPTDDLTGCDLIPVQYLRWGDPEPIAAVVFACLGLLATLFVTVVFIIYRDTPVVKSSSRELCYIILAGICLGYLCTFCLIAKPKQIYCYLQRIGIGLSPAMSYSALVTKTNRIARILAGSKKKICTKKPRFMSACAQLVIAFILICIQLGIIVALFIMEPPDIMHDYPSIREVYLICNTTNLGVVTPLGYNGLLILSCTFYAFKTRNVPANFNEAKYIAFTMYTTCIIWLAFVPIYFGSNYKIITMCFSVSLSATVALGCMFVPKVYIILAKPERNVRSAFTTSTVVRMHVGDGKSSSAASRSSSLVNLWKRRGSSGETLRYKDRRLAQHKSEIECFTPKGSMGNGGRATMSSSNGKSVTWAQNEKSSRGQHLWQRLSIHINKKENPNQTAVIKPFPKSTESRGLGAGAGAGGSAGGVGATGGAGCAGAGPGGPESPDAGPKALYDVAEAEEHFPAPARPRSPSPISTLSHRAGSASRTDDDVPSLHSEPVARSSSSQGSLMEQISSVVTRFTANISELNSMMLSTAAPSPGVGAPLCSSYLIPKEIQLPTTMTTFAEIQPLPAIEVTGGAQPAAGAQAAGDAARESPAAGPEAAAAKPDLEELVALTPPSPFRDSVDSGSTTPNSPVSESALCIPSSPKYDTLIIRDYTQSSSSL

SMILES: C[C@@H](NC(=O)c1ccc(C#Cc2cccc(F)c2)cc1)C(C)(C)O
pEC50 [1]: 8.12
Efficacy [2]: 53.9%
Emax [3]: 43.6%
pEC50 [4]: 5.98

SMILES: C[C@@H](NC(=O)c1ccc(C#Cc2ccc(F)cc2F)cn1)C(C)(C)O
pEC50 [1]: 7.58
Efficacy [2]: 61.2%
Emax [3]: 38.2%
pEC50 [4]: 5.43

SMILES: C[C@@H](NC(=O)c1ccc(C#Cc2ccccc2)cn1)C(C)(C)O
pEC50 [1]: 8.39
Efficacy [2]: 60.9%
Emax [3]: 43.2%
pEC50 [4]: 6.06

SMILES: CC1(CNC(=O)c2ccc(C#Cc3cccc(F)c3)cn2)COC1
pEC50 [1]: 7.97
Efficacy [2]: 60.4%
fold change (FC) [5]: 3.3

SMILES: C[C@@H](NC(=O)c1ccc(C#Cc2cccc(F)c2)cn1)C(F)(F)F
pEC50 [1]: 7.68
Efficacy [2]: 52.1%
fold change (FC) [5]: 1.5

SMILES: O=C(NCC(F)(F)F)c1ccc(C#Cc2cccc(F)c2)cn1
pEC50 [1]: 6.65
Efficacy [2]: 67%
Emax [3]: 5.8%
pEC50 [4]: 4.97

SMILES: CC(C)CNC(=O)c1ccc(C#Cc2cccc(F)c2)cn1
pEC50 [1]: 7.54
Efficacy [2]: 58.2%
fold change (FC) [5]: 1.9

SMILES: O=C(NCC1CCC1)c1ccc(C#Cc2cccc(F)c2)cn1
pEC50 [1]: 7.08
Efficacy [2]: 68.1%
Emax [3]: 4.7%
EC50 ([4]; read-out: pEC50 (converted)): > 10000 nM

SMILES: C[C@@H](NC(=O)c1ccc(C#Cc2cccc(F)c2)nn1)C(C)(C)O
pEC50 [1]: 7.66
Efficacy [2]: 70.2%
Emax [3]: 16.5%
pEC50 [4]: 5.67

SMILES: C[C@@H](NC(=O)c1ccc(C#Cc2cccc(F)c2)nc1)C(C)(C)O
pEC50 [1]: 7.10
Efficacy [2]: 64.9%
Emax [3]: 26.6%
pEC50 [4]: 5.17

SMILES: CC1(NC(=O)c2ccc(C#Cc3ccncc3)cn2)COC1
pEC50 [1]: 6.16
Efficacy [2]: 36%

SMILES: CC(C)[C@@H](C)NC(=O)c1ccc(C#Cc2cccc(F)c2)cn1
pEC50 [1]: 8.35
Efficacy [2]: 69.3%
Emax [3]: 22.5%
pEC50 [4]: 5.83

SMILES: CC(C)[C@@H](C)NC(=O)c1ccc(C#Cc2ccccn2)cn1
pEC50 [1]: 7.10
Efficacy [2]: 58.5%
fold change (FC) [5]: 1.3

SMILES: C[C@@H](NC(=O)c1ncc(C#Cc2cccc(F)c2)cn1)C(C)(C)O
pEC50 [1]: 7.32
Efficacy [2]: 64.1%
Emax [3]: 19.2%
pEC50 [4]: 5.38

SMILES: Cc1cccc(C#Cc2ccc(C(=O)N[C@H](C)C(C)(C)O)nc2)c1
pEC50 [1]: 8.19
Efficacy [2]: 68.6%
Emax [3]: 20.8%
pEC50 [4]: 5.87

SMILES: O=C1c2ccc(F)cc2CCC2CC[C@@H](c3noc(-c4ccc(F)cn4)n3)CN12 (stereo partly drawn)
fold change (FC) [6]: 6

fold change (FC) [6]: 11
SMILES: C[C@@H]1CC[C@H](c2noc(-c3ccc(F)cn3)n2)CN1C(=O)c1ccccc1

SMILES: Cc1cc(C(=O)N[C@H](C)C(C)(C)O)ncc1C#Cc1cccc(F)c1
pEC50 [1]: 6.62
Efficacy [2]: 66.6%

SMILES: C[C@@H](NC(=O)c1cnc(C#Cc2cccc(F)c2)cn1)C(C)(C)O
pEC50 [1]: 7.90
Efficacy [2]: 64.4%
Emax [3]: 17.2%
pEC50 [4]: 5.52

SMILES: CC1(CCNC(=O)c2ccc(C#Cc3cccc(F)c3)cn2)COC1
pEC50 [1]: 7.33
Efficacy [2]: 65.7%
Emax [3]: 16.3%
pEC50 [4]: 5.55

SMILES: CC(C)(C)CNC(=O)c1ccc(C#Cc2cccc(F)c2)cn1
pEC50 [1]: 7.78
Efficacy [2]: 63.9%
Emax [3]: 9.5%
pEC50 [4]: 5.59

SMILES: CC(C)(CO)NC(=O)c1ccc(C#Cc2cccc(F)c2)cn1
pEC50 [1]: 8.10
Efficacy [2]: 60.9%
Emax [3]: 9.3%
pEC50 [4]: 6.14

SMILES: C[C@@H](NC(=O)c1ccc(C#Cc2ccncc2)cn1)C(C)(C)O
pEC50 [1]: 7.37
Efficacy [2]: 66.6%
Emax [3]: 22.4%
pEC50 [4]: 5.33

SMILES: C[C@@H](NC(=O)c1ccc(C#Cc2cccc(F)c2)cn1)C(C)(C)F
pEC50 [1]: 8.28
Efficacy [2]: 68.6%
Emax [3]: 42.8%
pEC50 [4]: 5.69

SMILES: C[C@H](NC(=O)c1ccc(C#Cc2cccc(F)c2)cn1)C(C)(C)C
pEC50 [1]: 7.28
Efficacy [2]: 70.8%
Emax [3]: 20%
pEC50 [4]: 5.27

SMILES: Cc1nc(C#Cc2cccc(F)c2)ccc1C(=O)N[C@H](C)C(C)(C)O
pEC50 [1]: 7.77
Efficacy [2]: 64.9%
Emax [3]: 9.2%
pEC50 [4]: 5.96

SMILES: Cc1ccc(C#Cc2ccc(C(=O)N[C@H](C)C(C)(C)O)nc2)cc1
pEC50 [1]: 6.97
Efficacy [2]: 63.1%

SMILES: CC(C)(O)CCNC(=O)c1ccc(C#Cc2cccc(F)c2)cn1
pEC50 [1]: 6.87
Efficacy [2]: 61.9%
fold change (FC) [5]: 5.3

SMILES: C[C@H](NC(=O)c1ccc(C#Cc2cccc(F)c2)cn1)C(F)(F)F
pEC50 [1]: 7.66
Efficacy [2]: 60.8%
Emax [3]: 21.4%
pEC50 [4]: 5.86

pEC50 [1]: 7.24
Efficacy [2]: 61.6%
Emax [3]: 37.9%
pEC50 [4]: 5.44
SMILES: C[C@@H](NC(=O)c1ccc(C#Cc2cc(F)cc(F)c2)cn1)C(C)(C)O

SMILES: C[C@@H](NC(=O)c1ccc(C#Cc2ccc(F)cc2)cn1)C(C)(C)O
pEC50 [1]: 7.91
Efficacy [2]: 66.2%
Emax [3]: 38.4%
pEC50 [4]: 5.82

SMILES: C[C@@H](NC(=O)c1ccc(C#Cc2ccccc2F)cn1)C(C)(C)O
pEC50 [1]: 8.10
Efficacy [2]: 60%
Emax [3]: 29.6%
pEC50 [4]: 5.94

SMILES: C[C@@H](NC(=O)c1nc(C#Cc2cccc(F)c2)cs1)C(C)(C)O
pEC50 [1]: 7.47
Efficacy [2]: 62.1%
Emax [3]: 26.1%
pEC50 [4]: 5.32

SMILES: C[C@@H](NC(=O)c1ccc(C#CC2CC2)cn1)C(C)(C)O
pEC50 [1]: 5.89
Efficacy [2]: 63.4%

SMILES: C[C@@H](NC(=O)c1ccc(C#Cc2cccnc2)cn1)C(C)(C)O
pEC50 [1]: 6.46
Efficacy [2]: 71.5%
Emax [3]: 25.9%
pEC50 [4]: 5.03

SMILES: CCCNC(=O)c1ccc(C#Cc2cccc(F)c2)cn1
pEC50 [1]: 7.46
Efficacy [2]: 65.9%
Emax [3]: 8.3%
pEC50 [4]: 5.52

SMILES: C[C@@H](NC(=O)c1ccc(C#Cc2cccc(F)c2)cn1)C(C)(C)C
pEC50 [1]: 7.75
Efficacy [2]: 66%
Emax [3]: 31.2%
pEC50 [4]: 5.56

SMILES: Cc1nc(C#Cc2ccc(C(=O)N[C@H](C)C(C)(C)O)nc2)cs1
pEC50 [1]: 7.23
Efficacy [2]: 66.6%
fold change (FC) [5]: 1.6

SMILES: C[C@@H](NC(=O)c1ccc(C#CC2CCCC2)cn1)C(C)(C)O
pEC50 [1]: 7.03
Efficacy [2]: 63.7%
Emax [3]: 14.8%
pEC50 [4]: 5.01

SMILES: CC(C)[C@H](C)NC(=O)c1ccc(C#Cc2cccc(F)c2)cn1
pEC50 [1]: 7.69
Efficacy [2]: 66.7%
Emax [3]: 13.1%
pEC50 [4]: 5.65

SMILES: C[C@@H](NC(=O)c1ccc(C#Cc2ncccc2F)cn1)C(C)(C)O
pEC50 [1]: 7.47
Efficacy [2]: 60.6%
Emax [3]: 29.2%
pEC50 [4]: 5.43

SMILES: Cc1cc(C#Cc2cccc(F)c2)cnc1C(=O)N[C@H](C)C(C)(C)O
pEC50 [1]: 6.98
Efficacy [2]: 66.4%
fold change (FC) [5]: 2.3

pEC50 [7]: 6.70
SMILES: O=C(c1ccc(C#Cc2cccc(F)c2)nc1)N1CCC(O)CC1

SMILES: Cc1ccccc1C#Cc1ccc(C(=O)N[C@H](C)C(C)(C)O)nc1
pEC50 [1]: 6.66
Efficacy [2]: 59.9%
Emax [3]: 24.1%
pEC50 [4]: 4.91

SMILES: O=C(NCC1CC1)c1ccc(C#Cc2cccc(F)c2)cn1
pEC50 [1]: 7.44
Efficacy [2]: 61.4%
fold change (FC) [5]: 1.6

pEC50 [1]: 8.59
SMILES: CC(C)(C)NC(=O)c1ccc(C#Cc2cccc(F)c2)cn1

SMILES: C[C@@H](NC(=O)c1ccc(C#Cc2ccccn2)cn1)C(C)(C)F
pEC50 [1]: 7.65
Efficacy [2]: 54.9%
fold change (FC) [5]: 1.5

SMILES: C[C@@H](NC(=O)c1ccc(C#Cc2ccccn2)cn1)C(C)(C)C
pEC50 [1]: 7.20
Efficacy [2]: 63%
Emax [3]: 24.2%
pEC50 [4]: 5.21

SMILES: CC(C)(O)CNC(=O)c1ccc(C#Cc2cccc(F)c2)cn1
pEC50 [1]: 7.46
Efficacy [2]: 61.5%
Emax [3]: 20%
pEC50 [4]: 5.40

SMILES: C[C@@H](NC(=O)c1ccc(C#Cc2cc(F)ccn2)cn1)C(C)(C)O
pEC50 [1]: 7.44
Efficacy [2]: 66.2%
Emax [3]: 33%
pEC50 [4]: 5.40

SMILES: C[C@@H](NC(=O)c1cnc(C#Cc2cccc(F)c2)nc1)C(C)(C)O
pEC50 [1]: 6.91
Efficacy [2]: 68.7%
fold change (FC) [5]: 4

SMILES: C[C@@H](NC(=O)c1ccc(C#Cc2ccc(F)cn2)cn1)C(C)(C)O
pEC50 [1]: 7.55
Efficacy [2]: 64.6%
Emax [3]: 13.5%
pEC50 [4]: 5.77

SMILES: C[C@@H](NC(=O)c1ccc(C#Cc2cccc(F)n2)cn1)C(C)(C)O
pEC50 [1]: 7.87
Efficacy [2]: 63%
Emax [3]: 8.3%
pEC50 [4]: 5.89

pEC50 [7]: 7.77
SMILES: O=C(N[C@H]1C[C@H](O)C1)c1ccc(C#Cc2cccc(F)c2)cn1
